# This is a sample that favours compounds with a hit; in the whole collection about 3.3% have one here.
# HTR1A agonist – 5-HT1a (human) receptor agonism; CHO 5-HT1a Ga15 NFAT-bla reporter, FRET ratio; 0% basal, 100% maximal reference agonist; P08908; 65,000 compounds, 0.56% hits; activation, % at 10 µM; AID 567;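 active = activation above the screen-wide mean activation plus 3 SD, cut at about 19% in these data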
# Jurkat viability – reduces viability or proliferation of Jurkat cells | Jurkat E6.1 viability, ATP luminescence, 48 h | inhibition, % at 4 µM | 56,000 compounds, 1.2% hits | AID 463;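 active = inhibition above the mean inhibition of all tested compounds plus 3 SD, cut at about 28% in these data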
# 5HT1E ag – 5-HT1E (human) receptor agonism | activation, % at 6 µM | 65,000 compounds, 0.69% hits | P28566 | CHO 5-HT1E Ga15 NFAT-bla reporter, FRET; 0% DMSO wells, 100% control agonist wells;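 active = activation above a set limit, the screen-wide mean activation plus 3 SD, cut at about 8.5% in these data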
# Target sequence (P28566 whole entry, looked up): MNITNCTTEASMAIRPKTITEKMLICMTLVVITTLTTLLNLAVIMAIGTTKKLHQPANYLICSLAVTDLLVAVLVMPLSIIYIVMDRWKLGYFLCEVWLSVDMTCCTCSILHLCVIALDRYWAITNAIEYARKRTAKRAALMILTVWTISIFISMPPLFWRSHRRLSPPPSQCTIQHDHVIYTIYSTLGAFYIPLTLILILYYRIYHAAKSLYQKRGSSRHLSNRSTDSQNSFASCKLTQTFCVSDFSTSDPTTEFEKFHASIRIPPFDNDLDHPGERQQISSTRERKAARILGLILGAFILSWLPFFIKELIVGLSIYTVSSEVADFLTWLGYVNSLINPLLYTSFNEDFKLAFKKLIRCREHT
# HEK293 NFkB inh – inhibitors of the PMA/ionomycin-induced NF-kB reporter in HEK293 cells; HEK-293 NF-kB luciferase reporter, luminescence; AID 465; inhibition, % at 3 µM; 62,000 compounds, 0.21% hits;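 active = inhibition above the mean of all tested compounds plus 3 SD, cut at about 40% in these data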
#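 Signal: luciferase luminescence; Material: HEK-293 cells with stable firefly luciferase reporter driven by four HIV NF-kB elements; Probe or stimulus: PMA with ionomycin; Replication: tested once; Times: 1 h compound pretreatment, then 16 h stimulation at 37 °C, 5% CO2; Benchmarks: DMSO and 10 µM reference inhibitor; Evaluation: per-plate % inhibition versus controls.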
# 5-HT1A blocker – 5-HT1a (human) receptor antagonism; CHO 5-HT1a Ga15 NFAT-bla reporter, antagonist mode; inhibition, % at 10 µM; 62,000 compounds, 0.68% hits; AID 612;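 active = inhibition above the mean of all tested compounds plus 3 SD, cut at about 43% in these data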;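 note: receptor stimulated by 5-CT agonist at 100 nM near EC80; beta-lactamase reporter measured by ratiometric fluorescence of a cleavable substrate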
# 5HT1E antag – blocks the human 5-HT1E serotonin receptor | P28566 | CHO 5-HT1E Ga15 NFAT-bla reporter, FRET, antagonist | inhibition, % at 6 µM | 65,000 compounds, 0.99% hits;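 active = inhibition above a set limit, the mean inhibition across every tested compound plus 3 SD, cut at about 29% in these data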;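 note: signal is the 460 over 535 nm emission ratio of beta-lactamase substrate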
# A number is an active result; i = inactive; nt = not tested or not shown.
SMILES,HTR1A agonist,Jurkat viability,5HT1E ag,HEK293 NFkB inh,5-HT1A blocker,5HT1E antag
CCN1CCCC1CNC(=O)c1cc(NC(C)=O)c(N(C)C)cc1OC (configuration not stated),i,i,i,i,i,i
CCOC(=O)c1c(C)oc2c1c(C=NCC1CCCO1)c(O)c1ccccc12 (configuration not stated),i,i,i,i,64,31
CCOc1ccccc1C1CC(c2ccc(F)cc2)Nc2nc(N)nn21 (configuration not stated),i,i,i,i,i,i
OC1CCCN(c2c3c(nc4cc(-c5cccc(Cl)c5)nn24)CCC3)C1 (configuration not stated),i,nt,i,i,i,38.2
Cc1c(C(=O)N2CCCc3ccccc32)oc2ccc(S(=O)(=O)N3CCOCC3)cc12,i,i,i,i,i,i
CCOc1ccccc1NC(=O)c1ccc(F)c(S(=O)(=O)N2CCC3(CC2)OCCO3)c1,i,i,i,i,i,i
COc1ccc(S(=O)(=O)n2nc(OC(=O)c3ccccc3Br)cc2N)cc1,i,i,i,i,i,i
COc1ccc(-c2cc(-c3cccs3)c(C#N)c(SCC(=O)NCc3ccco3)n2)cc1,i,i,i,i,i,31.6
CC(C)c1nnc(NC(=O)CCC(=O)NCc2ccc3c(c2)OCO3)s1,i,i,i,i,i,i
Cc1nn(-c2ccccc2)c(Cl)c1C(=O)N1CCN(c2ncnc3c2cnn3-c2ccccc2)CC1,i,i,i,i,62.9,56.2
COCCCNC(=O)C12CCC(C)(C(=O)C1)C2(C)C (configuration not stated),i,i,i,i,i,i
O=C(CN1CCN(Cc2ccccc2)CC1)c1ccc(Br)cc1,22,i,i,i,i,i
O=C(OC1CCOC1=O)c1ccc2ncsc2c1 (configuration not stated),i,i,i,i,i,i
CCCOc1c(OC)cccc1C1CC(=O)Nc2cc(OC)c(OC)c(OC)c21 (configuration not stated),i,i,i,97.8,i,i
CN(C)CCNC(=O)c1c(O)c2c([nH]c1=O)CCCC2,i,i,11,i,i,i
COc1ccccc1-n1c(CNC(=O)COc2ccccc2)n[nH]c1=S,i,nt,i,i,i,i
C=C(C)COc1ccc(-c2[nH]ncc2-c2ccc(OC)c(OC)c2)c(O)c1,i,65,i,58,i,37
CCc1nnc(SCC(=O)N2CCCc3ccccc32)nc1CC,i,i,i,i,i,i
OCCCc1nc2n(n1)C(c1ccccc1)C=C(c1ccccc1)N2 (configuration not stated),i,i,i,i,i,29.6
COc1ccccc1C(c1nnnn1Cc1ccccc1)N1CCN(c2nc3ccccc3s2)CC1 (configuration not stated),i,i,i,i,44,i
O=C(NCC1CCCO1)c1cc2n(n1)C(C(F)(F)F)CC(c1ccc(F)cc1)N2 (configuration not stated),i,i,i,i,i,i
Cc1ccc2cc(CN(CC3CCCO3)C(=O)c3ccco3)c(=O)[nH]c2c1C (configuration not stated),i,i,i,i,i,i
Cc1cc(C)nc(SCCn2c(N3CCCCC3)nc3c2c(=O)n(C)c(=O)n3C)n1,i,nt,i,i,i,i
OC(CN1CCN(c2cccc(C(F)(F)F)c2)CC1)c1c[nH]c2ccccc12 (configuration not stated),55,i,i,i,i,i
O=C(O)C1CCCCC1C(=O)N1CC=C(c2ccccc2)CC1 (configuration not stated),i,i,21.5,i,i,i
SMILES,HTR1A agonist,Jurkat viability,5HT1E ag,HEK293 NFkB inh,5-HT1A blocker,5HT1E antag
CN1/C(=C/C(=O)c2nc(S(C)(=O)=O)ncc2Cl)C(C)(C)c2ccccc21,i,101.6,i,i,62.3,51.4
Cc1nn(-c2ccc(Cl)cc2)c2[nH]c(=O)c(CNCc3ccc4c(c3)OCO4)cc12,i,i,i,i,i,i
O=C(c1nc2n(n1)C(c1ccc(Cl)cc1)C=C(c1ccccc1)N2)N1CCOCC1 (configuration not stated),i,i,i,i,i,42.0
CCOC(=O)c1cccc(NC(=O)CSc2nnc(COc3ccccc3C)o2)c1,i,i,i,i,i,i
Cc1cc(=O)c2ccccc2[nH]1,i,i,i,i,i,i
Cc1nn2c(C(F)(F)F)cc(-c3ccc(Cl)cc3)nc2c1C(=O)N1CCOCC1,i,i,38,i,i,i
N#Cc1nc(COc2cccc(Cl)c2)oc1N1CCCC1,23,i,i,i,i,i
C=CCn1c(=O)c2ccccc2n2c(SCc3csc(-c4ccccc4)n3)nnc12,i,i,i,i,i,i
CCOC(=O)c1[nH]c2c(c1C)C(=O)CC(c1ccc(OC)c(OC)c1)C2 (configuration not stated),i,nt,i,i,i,i
COCCNC(=O)Cn1cnc2sc(C)c(S(=O)(=O)N3CCC(C)CC3)c2c1=O,i,nt,i,i,i,i
Cc1ccnc(NC(=O)CCC(=O)N(CC(=O)NC2CCCCC2)Cc2ccc3c(c2)OCO3)c1,i,i,i,i,i,i
Nc1c(C(=O)NCCN2CCOCC2)c2nc3ccccc3nc2n1CCc1ccccc1,24,i,i,i,i,i
C=C(C)CSc1nnc(-c2ccccc2)n1N,i,i,42,i,i,i
Cc1ccc(CN2CCNC(=O)C2CC(=O)O)o1 (configuration not stated),i,i,i,i,i,i
COc1cccc(C2=CC(c3ccc(C)cc3)n3ncnc3N2)c1 (configuration not stated),i,i,i,i,i,29
O=C(CSc1nc2ccccc2o1)Nc1nc2ccccc2s1,i,i,i,i,i,i
O=C1NC(=O)C(CC(=O)N(Cc2ccco2)C2(C(=O)NC3CCCC3)CCCCC2)N1 (configuration not stated),i,nt,i,i,i,i
CCN1C(=O)CC(C(=O)O)SC1=Nc1ccc(OC)cc1 (configuration not stated),i,i,i,i,i,i
CCC(C)(C(=O)NC1CCCC1)N(Cc1cccs1)C(=O)Cc1cccs1 (configuration not stated),i,nt,i,i,59.2,i
CCOC(=O)Nc1ccc2c(c1)N(C(=O)CCN1CCOCC1)c1ccccc1S2=O (configuration not stated),i,i,i,i,52,i
CCCOc1ccccc1C1C(C(=O)OC)=CN(C(C)C)C=C1C(=O)OC,i,i,i,i,i,i
COc1ccc(-c2cc(C(=O)OCC(=O)N(C)C)c3ccccc3n2)cc1,i,i,i,i,i,i
Cc1sc2nc(C3CC3)nc(NCCNS(C)(=O)=O)c2c1C,i,i,i,i,i,38.8
CSCCC(C(=O)Nc1ccc2c(c1)OCO2)N1C(=O)c2ccccc2C1=O (configuration not stated),i,nt,i,i,i,i

# High-throughput results: PubChem, The Scripps Research Institute Molecular Screening Center
